CaV13 ICDI inh: Disruptors of the CACNA1D IQ motif to Ca2+-dependent inactivation inhibitor domain association, primary screening, Förster resonance energy transfer in intact living … | 340,000 compounds, 0.098% hits | inhibition, % at 12.3 µM | HEK cells, CFP/YFP FRET ICDI-IQ, plate reader, 10 min; percent FRET-ratio fall versus neutral wells | AID 743397;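 active = mean replicate inhibition of at least 30% and at least 1% of replicates passing that level; inconclusive = only one of the two criteria is met; inactive = neither criterion is met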;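 also: 0% = median of the neutral control wells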
HDAC3 inhib: inhibitors of human histone deacetylase 3; recombinant HDAC3, fluorogenic peptide/trypsin coupled, fluorescence; inhibition, % at 8.3 µM; 320,000 compounds, 0.15% hits; in the data active = inhibition above about 26%, passing the limit was not always enough; inconclusive = no clear call, values can overlap the other calls
RanGTP-Impb inh: disruptors of Ran-importin-beta complex formation – biochemical, FRET, CFP-Ran, YFP-importin-beta, homogeneous, primary screen. cell-free CFP-Ran/YFP-importin-beta FRET ratio. inhibition, % (no concentration beside the values). 300,000 compounds, 1.1% hits;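 active = more than half of the replicate wells show a fall in the fluorescence ratio signal beyond about 16%, limit read from the data, passing the limit was not always enough; inconclusive = exactly half of the replicate wells pass the set limit; inactive = fewer than half of replicates pass the limit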;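 also: 0% = DMSO wells and 100% = Ran loaded with GDP instead of GTP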
Runt-CBFb FRET: inhibitors of human RUNX1 Runt domain binding to CBFb; Cerulean-Runt/Venus-CBFb FRET ratio 530/480, 1 h; inhibition, % at 20 µM; 220,000 compounds, 0.46% hits; AID 1496;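 active = inhibition over about 50% at 20 µM in the single-dose screen, limit read from the data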;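 also: 0% = DMSO wells and 100% = excess unlabeled CBFb competitor control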
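Reagent – Venus-CBFb binding partner, 100 nM · Assay system – Cerulean-tagged RUNX1 Runt domain (FRET donor) fusion protein · Input – 100 nM per protein · Incubation – two 1 h room-temperature incubations shielded from light · Measured by – FRET fluorescence · Medium – Tris buffer pH 7.5 with salts and BSA · Benchmarks – unlabeled CBFb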
LANA-H2B inh: blocks KSHV LANA binding to histone H2A/H2B. Q9QR71. cell-free LANA-H2A/H2B peptide, fluorescence polarization. inhibition, % (concentration not given with the values). 320,000 compounds, 0.6% hits. AID 2629; in the data active = inhibition mostly above about 10%, no sharp cut-off; inactive = mostly below about 6.7%
Target sequence (Q9QR71 whole entry, looked up): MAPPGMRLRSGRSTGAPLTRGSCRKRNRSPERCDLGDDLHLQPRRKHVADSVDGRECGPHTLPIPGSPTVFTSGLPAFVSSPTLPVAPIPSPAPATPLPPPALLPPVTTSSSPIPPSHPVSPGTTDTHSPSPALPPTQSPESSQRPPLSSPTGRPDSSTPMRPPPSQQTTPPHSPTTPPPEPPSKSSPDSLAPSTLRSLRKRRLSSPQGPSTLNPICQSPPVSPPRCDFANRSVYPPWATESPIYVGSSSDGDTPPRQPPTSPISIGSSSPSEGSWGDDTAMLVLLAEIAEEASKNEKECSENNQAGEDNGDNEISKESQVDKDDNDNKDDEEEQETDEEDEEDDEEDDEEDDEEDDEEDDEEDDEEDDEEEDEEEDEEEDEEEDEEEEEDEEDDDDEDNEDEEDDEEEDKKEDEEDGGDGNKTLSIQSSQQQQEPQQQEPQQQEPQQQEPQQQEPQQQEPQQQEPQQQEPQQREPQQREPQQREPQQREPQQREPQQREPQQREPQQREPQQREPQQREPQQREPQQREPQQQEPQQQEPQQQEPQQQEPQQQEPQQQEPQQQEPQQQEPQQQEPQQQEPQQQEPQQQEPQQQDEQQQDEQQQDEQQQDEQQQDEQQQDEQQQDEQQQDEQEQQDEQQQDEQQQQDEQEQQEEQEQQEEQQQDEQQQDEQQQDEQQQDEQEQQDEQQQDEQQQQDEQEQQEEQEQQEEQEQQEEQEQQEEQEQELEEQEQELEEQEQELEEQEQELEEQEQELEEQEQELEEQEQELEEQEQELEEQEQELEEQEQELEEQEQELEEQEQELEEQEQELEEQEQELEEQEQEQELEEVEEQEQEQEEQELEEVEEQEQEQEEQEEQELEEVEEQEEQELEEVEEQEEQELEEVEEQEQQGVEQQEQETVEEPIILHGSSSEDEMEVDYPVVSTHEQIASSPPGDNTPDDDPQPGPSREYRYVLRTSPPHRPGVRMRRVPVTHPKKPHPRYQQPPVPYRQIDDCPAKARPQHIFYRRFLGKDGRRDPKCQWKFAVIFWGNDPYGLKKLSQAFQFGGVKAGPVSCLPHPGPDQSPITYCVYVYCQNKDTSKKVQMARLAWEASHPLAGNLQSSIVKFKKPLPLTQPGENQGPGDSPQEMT
Runt-SMMHC FRET: Runt domain-CBFb-SMMHC interaction inhibition; Q01196+Q13951; Cerulean-Runt/Venus-CBFb-SMMHC FRET ratio 530/480, 1 h; inhibition, % at 20 µM; 220,000 compounds, 0.74% hits; AID 1434;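 active = mean inhibition across duplicate retests at 20 µM reaching about 50%, limit read from the data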;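 also: 0% = DMSO wells and 100% = wells with excess untagged CBFb-SMMHC; inhibitors lower the FRET ratio by blocking Runt binding to CBFb-SMMHC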
Numbers without * were called inactive; ? = inconclusive; . = no result shown; + = active, no number. Most compounds without a hit are left out; they make up all but 1.9% or so of the library.

SMILES	CaV13 ICDI inh	HDAC3 inhib	RanGTP-Impb inh	Runt-CBFb FRET	LANA-H2B inh	Runt-SMMHC FRET
COc1ccc(C(=O)N/N=C\c2coc3ccccc3c2=O)cc1	-4.8	88.7*	2.5	0.4	7.8	2.3
Cc1ccc2nc3c(cc(C(=O)NC4CCCCC4)c(=N)n3C3CCCCC3)c(=O)n2c1	15.6	-81.4	182.0*	.	-1.9	.
COc1ccc(Br)c(Cn2c(C)c(C(=O)NCc3ccc4c(c3)OCCO4)sc2=O)c1	46.6*	.	.	.	.	.
COc1c(OC2OC(C(=O)O)C(O)C(O)C2O)cc(O)c2c(=O)cc(-c3ccccc3)oc12 (stereo not given)	-5.7	0.7	4.4	12.6	3.8	12.3
CCCCn1c(N)c(NCC)c(=O)[nH]c1=O	-4.8	.	.	24.1	.	69.6*
COc1ccc(CC(=O)N2CCC(C)(C(=O)NS(=O)(=O)C3CC3)C2)cc1OC (stereo not given)	-5.9	.	.	.	.	.
COc1ccccc1/C=C1\SC(=O)N(CCC(=O)N2CCCCC2CCO)C1=O (stereo not given)	-4.7	14.0	0.6	.	-2.7	.
Cc1ccc(S(=O)(=O)N2CCN(C(=O)C3CC3C)CC2)c(C)c1 (stereo not given)	-5.6	3.7	-1.9	.	0.0	.
COc1ccccc1-n1cnc2cc(NCc3ccccc3O)ccc21	-4.6	2.6	41.6*	4.4	-5.0	-0.9
Cn1c(Cn2c(=O)sc3ccccc32)nnc1SCC(=O)NC1CCCCC1	.	-6.1	0.0	-2.3	-1.4	1.0
Cc1ccccc1CC1(CO)CCCN(Cc2nc(-c3cccs3)oc2C)C1 (stereo not given)	-4.3	1.0	0.5	-2.3	-0.8	-4.4
CCn1cc(C(=O)NCC2CCCO2)c2cc(OC)c(OC)cc2c1=O (stereo not given)	-4.1	12.5	-5.5	-1.5	-1.0	2.2
Cc1nn(-c2ccccn2)c2c1C(c1ccccc1Cl)C1=C(N2)c2ccccc2C1=O (stereo not given)	-15.8	-5.2	7.0	-3.4	-2.1	-2.4
CC(C)(C)C1(C)OC(=O)C(=Cc2ccc(OCC(=O)Nc3ccccc3)cc2)C(=O)O1 (stereo not given)	.	-2.3	-1.7	-0.2	24.5*	3.3
COc1cc2c(cc1OC)CN(C(=O)C1CCCN(C(=O)c3ccc(Cl)cc3)C1)CC2 (stereo not given)	-2.1	-1.0	.	.	2.5	.
CCCn1c(=N)c(S(=O)(=O)c2ccccc2)cc2c(=O)n3ccccc3nc21	129.5*	-42.2	198.3*	21.6	-2.1	84.0*
CCN1C(=S)SC(=O)C1=C1C=C(C)OC(C)=C1	.	-8.5	-4.3	-181.4	-2.3	-128.1
COC(=O)c1cc2c(ccc3ccccc32)oc1=O	-4.9	-132.2	84.3*	.	0.5	.
CC(=O)Nc1ccccc1C(=O)C(=O)Nc1ccc(Cl)cc1	2.3	4.4	-0.8	-1.8	-4.5	1.9
CN(C(=O)c1ccccc1C(=O)OCC(=O)c1ccc(F)cc1)c1ccccc1	-4.7	0.5	.	.	-1.5	.
CC(C)Cn1c(SCC(=O)NCc2ccco2)nnc1-c1ccncc1	-2.6	-6.6	6.4	2.9	2.0	-3.1
CCCc1cc(C(=O)Cc2nc3ccccc3s2)c(O)cc1O	-1.2	-5.1	111.6*	.	-2.1	-21.1
O=C(CN1C(=O)c2ccccc2C1=O)OCCOCCN=C1NS(=O)(=O)c2ccccc21	0.3	-6.6	0.8	-0.3	-4.3	0.4
COc1ccc(-c2ccc(-c3noc(-c4ccccc4C)n3)c(OC)n2)cc1	-5.8	0.2	22.6*	5.4	3.1	10.8
CC(C)(C)NC(=O)NC(=O)CN1CCN(S(=O)(=O)c2ccc3c(c2)OCCO3)CC1	-1.5	.	3.4	-1.0	-5.7	2.4
SMILES	CaV13 ICDI inh	HDAC3 inhib	RanGTP-Impb inh	Runt-CBFb FRET	LANA-H2B inh	Runt-SMMHC FRET
COc1ccc(C(=O)Cn2cnc3ccc(Cl)cc3c2=O)cc1F	-4.0	2.1	-4.7	.	4.8	.
Cc1cc(C)c2c(=O)n(CC(=O)N3CCC(Cc4ccccc4)CC3)sc2n1	.	.	-4.2	-14.9	.	50.4*
Cc1ccc2nc(C3CCCCC3)c(Cc3ccsc3)n2c1	-5.4	.	.	.	.	.
O=C(NCC1CCN(Cc2ccccc2F)CC1)Nc1cc(F)ccc1F	-2.9	0.3	1.4	.	3.6	.
COCCN(Cc1cc2cc(C)c(C)cc2nc1Cl)C(=O)N1CCOCC1	2.2	1.1	0.3	-1.6	-0.7	1.0
CCN(CC)c1ccc(/C=N/NC(=O)c2cccc(S(=O)(=O)Nc3ccccc3OC)c2)c(O)c1	-4.2	11.6	7.6	-31.9	-6.5	81.1*
N#C/C(=C/c1ccc(N2CCCCC2)o1)c1cccc(F)c1	-8.3	-3.6	?	6.1	6.2	4.2
CCC(Sc1nc(C)cc(=O)[nH]1)C(=O)Nc1nnc(C)s1 (stereo not given)	.	-7.3	-0.7	2.0	1.4	0.3
CCN(CC)c1ccc(/C=C(\C#N)C(=O)NCc2ccccc2)cc1	.	?	109.1*	79.2*	1.2	59.0*
CCN1CCN(Cc2c(O)ccc3c(C)cc(=O)oc23)CC1	-2.6	-172.4	4.8	.	-0.4	.
CCCNC(=O)C1(C)CCCN(C(=O)C2(c3ccc(Cl)cc3)CCCC2)C1 (stereo not given)	-5.1	.	.	.	.	.
COc1ccc(N2CCN(C(=O)c3ccc4ccccc4n3)CC2)cc1	5.9	2.4	-0.2	-0.3	16.1*	-1.1
CCN1/C(=C2\OC(=S)N(C)C2=O)Sc2ccccc21	0.5	-2.6	-4.1	14.0	0.1	63.8*
O=C(Oc1ccccc1/C=C\C(=O)c1cc2ccccc2o1)c1cccc(F)c1	-5.6	10.0	0.8	3.4	17.2*	-4.1
COc1ccc(S(=O)(=O)n2nc(OC(=O)c3cccs3)cc2NC(=O)c2cccs2)cc1	-1.9	46.3*	2.7	5.2	-3.0	-0.3
Cc1cc(C)c(C#N)c(SCc2nc3ccccc3[nH]2)n1	.	-5.6	19.4*	4.5	3.9	12.9
Cc1ccccc1N1CCN(C(=S)c2ccc([N+](=O)[O-])cc2)CC1	-18.7	1.9	25.5*	35.2	0.8	26.9
Cc1cccc(NC(=O)c2ccc(S(=O)(=O)N3CCCCCC3)cc2)n1	-5.1	.	5.7	.	2.7	.

Compound activity (PubChem)
